Activity calls are given as the source filed them. No cut-off for these calls is given here.
Legend:
Format in all cases: cell-based
[1] = target: Histone-lysine N-methyltransferase EZH2 (Homo sapiens) (UniProt Q15910); assay: Inhibition of EZH2 in human HeLa cells assessed as decrease in H3K27me3 levels at 2 uM after 6 hrs by Western blot analysis
[2] = target: Histone-lysine N-methyltransferase EZH2 (Homo sapiens) (UniProt Q15910); assay: Inhibition of EZH2 in human MCF7 cells assessed as decrease in H3K27me3 levels at 2 uM after 6 hrs by Western blot analysis
[3] = target: Histone-lysine N-methyltransferase EZH2 (Homo sapiens) (UniProt Q15910); assay: Inhibition of EZH2 in human A549 cells assessed as decrease in H3K27me3 levels at 2 uM after 6 hrs by Western blot analysis
[4] = target: Histone-lysine N-methyltransferase EZH2 (Homo sapiens) (UniProt Q15910); assay: Inhibition of EZH2 in human AsPC1 cells assessed as decrease in H3K27me3 levels at 2 uM after 6 hrs by Western blot analysis
[5] = target: Histone-lysine N-methyltransferase EZH2 (Homo sapiens) (UniProt Q15910); assay: Inhibition of EZH2 in human ASPC1 cells assessed as effect on PITX2 mRNA level after 6 hrs by RT-PCR analysis
Outline: (§1)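 Cells were treated for two four-day cycles with 2 μM GSK343 or UNC1999, then left untreated or stimulated with human IFNγ for 6 h. mRNA was measured by reverse transcription quantitative PCR and normalized to β-actin. Three biological replicates were run per treatment group.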

[6] = target: Histone-lysine N-methyltransferase EZH2 (Homo sapiens) (UniProt Q15910); assay: Inhibition of EZH2 in human MCF7 cells assessed as effect on PITX2 mRNA level after 6 hrs by RT-PCR analysis
Outline: (§2)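 Cells pretreated for two 4-day cycles with 2 µM GSK343 or UNC1999, then left unstimulated or given human IFNγ for 6 h. RNA reverse-transcribed and measured by quantitative PCR, normalized to β-actin. Three biological replicates per treatment group.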

[7] = target: Histone-lysine N-methyltransferase EZH2 (Homo sapiens) (UniProt Q15910); assay: Inhibition of EZH2 in human A549 cells assessed as effect on PITX2 mRNA level after 6 hrs by RT-PCR analysis; outline: as §1
[8] = target: Histone-lysine N-methyltransferase EZH2 (Homo sapiens) (UniProt Q15910); assay: Inhibition of EZH2 in human HeLa cells assessed as effect on PITX2 mRNA level after 6 hrs by RT-PCR analysis; outline: as §1
[9] = target: Histone-lysine N-methyltransferase EZH2 (Homo sapiens) (UniProt Q15910); assay: Inhibition of EZH2 in human ASPC1 cells assessed as effect on HPRT mRNA level after 6 hrs by RT-PCR analysis; outline: as §1
[10] = target: Histone-lysine N-methyltransferase EZH2 (Homo sapiens) (UniProt Q15910); assay: Inhibition of EZH2 in human MCF7 cells assessed as effect on HPRT mRNA level after 6 hrs by RT-PCR analysis; outline: as §1
[11] = target: Histone-lysine N-methyltransferase EZH2 (Homo sapiens) (UniProt Q15910); assay: Inhibition of EZH2 in human A549 cells assessed as effect on HPRT mRNA level after 6 hrs by RT-PCR analysis; outline: as §1
[12] = target: Histone-lysine N-methyltransferase EZH2 (Homo sapiens) (UniProt Q15910); assay: Inhibition of EZH2 in human HeLa cells assessed as effect on HPRT mRNA level after 6 hrs by RT-PCR analysis; outline: as §1
[13] = target: Histone-lysine N-methyltransferase EZH2 (Homo sapiens) (UniProt Q15910); assay: Inhibition of EZH2 in human ASPC1 cells assessed as effect on IRF1 mRNA level after 6 hrs by RT-PCR analysis; outline: as §1
[14] = target: Histone-lysine N-methyltransferase EZH2 (Homo sapiens) (UniProt Q15910); assay: Inhibition of EZH2 in human MCF7 cells assessed as effect on IRF1 mRNA level after 6 hrs by RT-PCR analysis; outline: as §1
[15] = target: Histone-lysine N-methyltransferase EZH2 (Homo sapiens) (UniProt Q15910); assay: Inhibition of EZH2 in human A549 cells assessed as effect on IRF1 mRNA level after 6 hrs by RT-PCR analysis; outline: as §1
[16] = target: Histone-lysine N-methyltransferase EZH2 (Homo sapiens) (UniProt Q15910); assay: Inhibition of EZH2 in human HeLa cells assessed as effect on IRF1 mRNA level after 6 hrs by RT-PCR analysis; outline: as §1
[17] = target: Histone-lysine N-methyltransferase EZH2 (Homo sapiens) (UniProt Q15910); assay: Inhibition of EZH2 in human ASPC1 cells assessed as effect on PITX2 mRNA level after 6 hrs by RT-PCR analysis in presence of IFN-gamma; outline: as §1
[18] = target: Histone-lysine N-methyltransferase EZH2 (Homo sapiens) (UniProt Q15910); assay: Inhibition of EZH2 in human MCF7 cells assessed as effect on PITX2 mRNA level after 6 hrs by RT-PCR analysis in presence of IFN-gamma; outline: as §2
[19] = target: Histone-lysine N-methyltransferase EZH2 (Homo sapiens) (UniProt Q15910); assay: Inhibition of EZH2 in human A549 cells assessed as effect on PITX2 mRNA level after 6 hrs by RT-PCR analysis in presence of IFN-gamma; outline: as §1
[20] = target: Histone-lysine N-methyltransferase EZH2 (Homo sapiens) (UniProt Q15910); assay: Inhibition of EZH2 in human HeLa cells assessed as effect on PITX2 mRNA level after 6 hrs by RT-PCR analysis in presence of IFN-gamma; outline: as §1
[21] = target: Histone-lysine N-methyltransferase EZH2 (Homo sapiens) (UniProt Q15910); assay: Inhibition of EZH2 in human ASPC1 cells assessed as effect on HPRT mRNA level after 6 hrs by RT-PCR analysis in presence of IFN-gamma; outline: as §1
[22] = target: Histone-lysine N-methyltransferase EZH2 (Homo sapiens) (UniProt Q15910); assay: Inhibition of EZH2 in human MCF7 cells assessed as effect on HPRT mRNA level after 6 hrs by RT-PCR analysis in presence of IFN-gamma; outline: as §1
[23] = target: Histone-lysine N-methyltransferase EZH2 (Homo sapiens) (UniProt Q15910); assay: Inhibition of EZH2 in human A549 cells assessed as effect on HPRT mRNA level after 6 hrs by RT-PCR analysis in presence of IFN-gamma; outline: as §1
[24] = target: Histone-lysine N-methyltransferase EZH2 (Homo sapiens) (UniProt Q15910); assay: Inhibition of EZH2 in human HeLa cells assessed as effect on HPRT mRNA level after 6 hrs by RT-PCR analysis in presence of IFN-gamma; outline: as §1
[25] = target: Histone-lysine N-methyltransferase EZH2 (Homo sapiens) (UniProt Q15910); assay: Inhibition of EZH2 in human ASPC1 cells assessed as effect on IRF1 mRNA level after 6 hrs by RT-PCR analysis in presence of IFN-gamma; outline: as §1
[26] = target: Histone-lysine N-methyltransferase EZH2 (Homo sapiens) (UniProt Q15910); assay: Inhibition of EZH2 in human MCF7 cells assessed as effect on IRF1 mRNA level after 6 hrs by RT-PCR analysis in presence of IFN-gamma; outline: as §2
[27] = target: Histone-lysine N-methyltransferase EZH2 (Homo sapiens) (UniProt Q15910); assay: Inhibition of EZH2 in human A549 cells assessed as effect on IRF1 mRNA level after 6 hrs by RT-PCR analysis in presence of IFN-gamma; outline: as §1
[28] = target: Histone-lysine N-methyltransferase EZH2 (Homo sapiens) (UniProt Q15910); assay: Inhibition of EZH2 in human HeLa cells assessed as effect on IRF1 mRNA level after 6 hrs by RT-PCR analysis in presence of IFN-gamma; outline: as §1

Chain of Histone-lysine N-methyltransferase EZH2 (Homo sapiens) (Q15910 whole entry, looked up): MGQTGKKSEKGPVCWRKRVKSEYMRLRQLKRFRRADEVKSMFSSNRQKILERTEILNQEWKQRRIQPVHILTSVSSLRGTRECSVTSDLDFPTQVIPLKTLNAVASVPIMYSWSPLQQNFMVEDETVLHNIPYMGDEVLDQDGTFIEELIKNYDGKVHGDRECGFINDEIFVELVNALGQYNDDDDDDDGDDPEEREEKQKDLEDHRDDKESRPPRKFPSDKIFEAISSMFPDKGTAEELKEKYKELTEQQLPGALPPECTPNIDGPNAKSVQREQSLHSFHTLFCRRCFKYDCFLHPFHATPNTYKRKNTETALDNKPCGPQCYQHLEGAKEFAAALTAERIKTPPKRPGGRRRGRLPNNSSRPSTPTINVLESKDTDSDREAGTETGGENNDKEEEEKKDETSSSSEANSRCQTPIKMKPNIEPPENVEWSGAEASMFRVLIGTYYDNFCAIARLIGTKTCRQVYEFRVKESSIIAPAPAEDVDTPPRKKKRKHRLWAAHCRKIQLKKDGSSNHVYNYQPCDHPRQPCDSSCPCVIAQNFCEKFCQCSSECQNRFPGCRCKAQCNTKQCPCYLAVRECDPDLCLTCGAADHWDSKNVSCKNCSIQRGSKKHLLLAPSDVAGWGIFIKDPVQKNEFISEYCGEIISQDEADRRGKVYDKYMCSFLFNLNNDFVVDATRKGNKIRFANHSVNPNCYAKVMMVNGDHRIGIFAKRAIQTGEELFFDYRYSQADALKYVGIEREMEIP

CCCc1cc(C)[nH]c(=O)c1CNC(=O)c1cc(-c2ccnc(N3CCN(C)CC3)c2)cc2c1cnn2C(C)C
inhibition [1]: Active
inhibition [2]: Active
inhibition [3]: Active
inhibition [4]: Active
inhibition [5]: inactive
inhibition [6]: inactive
inhibition [7]: inactive
inhibition [8]: inactive
inhibition [9]: inactive
inhibition [10]: inactive
inhibition [11]: inactive
inhibition [12]: inactive
inhibition [13]: inactive
inhibition [14]: inactive
inhibition [15]: inactive
inhibition [16]: inactive
inhibition [17]: inactive
inhibition [18]: inactive
inhibition [19]: inactive
inhibition [20]: inactive
inhibition [21]: inactive
inhibition [22]: inactive
inhibition [23]: inactive
inhibition [24]: inactive
inhibition [25]: inactive
inhibition [26]: inactive
inhibition [27]: inactive
inhibition [28]: inactive
